Bioassay records: PubChem BioAssay, several laboratories
Ins promoter up: MIN6 insulin promoter up-regulation | MIN6 insulin promoter-GFP reporter, high-content imaging; active compounds read high | z-score at 5 µM | actives 0.3% (n = 190,000);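 active = z-score above 3 at 5 µM with at least 500 cells counted in the well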
SKKanGAS inh: SKKanGAS growth inhibition; S. pyogenes SKKanGAS, kanamycin growth, BacTiter-Glo, 6 h; inhibition, % at 7.5 µM; actives 1.3% (n = 300,000); AID 1662;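 active = mean replicate score, as percent of positive control median, at least 50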;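 note: strain carries kanamycin resistance gene driven by streptokinase promoter and grows in 40 µg/ml kanamycin; loss of luminescence reflects streptokinase promoter inhibition or plain growth inhibition; 0% = median of DMSO wells and 100% = positive control at its reference dose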
Cl transport mod: modulators of human KCC2 chloride dependent transport. KCC2 cells, thallium flux FluoZin-2 fluorescence. B-score of Tl+ flux slope (higher = more flux/activation; lower = inhibition) at 10 µM. actives 2.2% (n = 190,000);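 active = thallium flux slope and its plate-corrected score both differing from the plate sample mean at a set confidence after two filtering rounds, in either direction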;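 note: slope of fluorescence scaled to starting intensity during 10 to 20 s after thallium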
WT yeast gro inh: growth inhibition of WT yeast, mitochondrial fusion screen; actives 2.1% (n = 190,000); inhibition, % at 10 µM; mitochondrial fusion phenotypic screen, WT strain; in the data active = inhibition above about 58%; tested in S. cerevisiae
Autophagy mod: alters autophagy in cells; MEF GFP-LC3 puncta imaging; test concentration mostly 10 µM; actives 0.98% (n = 190,000); calls only at 10 µM (by protocol); AID 463193;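 active = percentage of spot-positive cells more than 3 SD above its plate mean, without a fluorescence outlier flag or 80% toxicity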;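 note: spot-positive cell cutoff set from DMSO-treated cells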
Rad51 HR inh: blocks human Rad51 in homologous recombination; hRad51 DNA strand exchange, fluorescence dequenching; actives 0.085% (n = 200,000); Q06609; inhibition, % at 10 µM;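 active = inhibition above 40% at the single screening dose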;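 note: 0% = DMSO control wells and 100% = blanks with heterologous ssDNA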
Target sequence (Q06609 whole entry, looked up): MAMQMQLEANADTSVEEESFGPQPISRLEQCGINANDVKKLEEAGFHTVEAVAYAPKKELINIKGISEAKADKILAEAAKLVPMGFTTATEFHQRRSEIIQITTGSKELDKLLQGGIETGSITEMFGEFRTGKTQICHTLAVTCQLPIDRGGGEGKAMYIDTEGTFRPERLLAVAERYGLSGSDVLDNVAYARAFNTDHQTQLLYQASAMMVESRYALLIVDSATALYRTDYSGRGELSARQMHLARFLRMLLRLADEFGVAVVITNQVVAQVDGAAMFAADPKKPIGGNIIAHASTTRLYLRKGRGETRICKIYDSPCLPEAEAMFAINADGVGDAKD
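Assay system: Human Rad51 nucleoprotein filaments preassembled on unlabelled ssDNA | Reagent: Donor/quencher-labelled 47-bp dsDNA substrate | Doses: One concentration, 10 µM final | Times: 37 °C 15-min filament assembly, 30-min compound preincubation, 15-min exchange | Technique: Fluorescein emission 520 nm, excitation 485 nm | Benchmarks: Plate control and blank wells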
An asterisk follows results filed as active; i = inactive; . = not tested or not shown; + = active, no number. In the library only some 4.2% were active in any assay of this set; here they are far more common.

SMILES	Ins promoter up	SKKanGAS inh	Cl transport mod	WT yeast gro inh	Autophagy mod	Rad51 HR inh
O=C(/C=C/c1ccc2c(c1)OCO2)NCc1ccncc1	0.91	-1	-1.2	.	.	21
COc1ccc(NC(=O)CSc2nccn2-c2ccccc2)c(OC)c1	0.04	-5	-0.093	-1	i	.
Cc1cccc(NC(=O)CSc2nc(=O)n(CCCN3CCOCC3)c3c2CCCC3)c1	.	-13	.	.	.	.
Cn1nc(C(=O)N2CCN(S(=O)(=O)/C=C/c3ccccc3)CC2)c2ccccc2c1=O	0.77	-2	0.88	-6	i	-2
CCn1c(C(=O)OC)cc2c1ccn2-c1ccc(F)cc1	0.13	5	0.46	77*	i	1
c1ccc(Cn2c[n+](Cc3ccccc3)c3ccccc32)cc1	.	-13	.	.	.	.
COc1ccc(OC)c(S(=O)(=O)N2CCC(C(=O)N(C)Cc3ccccc3)CC2)c1	-0.61	-5	-2.3	.	.	10
Cn1c(SCCC#N)nnc1-c1ccc(F)cc1	0.53	-1	0.66	-10	i	2
O=C(Nc1nc(-c2cccs2)c(C(=O)C(F)(F)F)s1)c1ccccc1	-1.1	7	-2.5	60*	i	.
Fc1ccccc1Cc1noc(CN2CCC(OCc3cccnc3)CC2)n1	-0.87	-5	0.28	7	i	-2
CS(=O)(=O)N1CCc2cc(C(=O)N3CCOCC3)ccc21	0.13	5	-0.56	82*	i	.
CCOC(=O)CCSc1nc(C)cc(C(F)(F)F)c1C#N	2.3	9	-0.75	-2	+	-9
N/C(=N\OC(=O)N1c2ccccc2Sc2ccccc21)c1ccccc1	-3.3	-7	-1.2	66*	i	2
Cc1ccc([N+](=O)[O-])cc1NC(=O)c1cccs1	3.2*	-9	-0.56	-8	i	.
O=C(CC12CC3CC(CC(C3)C1)C2)NCC(=O)N1CCc2ccccc2C1	3.3*	-1	-0.029	-3	i	4
Cc1cc(C)cc(N=C2SC(CC(=O)Nc3ccccc3)C(=O)N2CCN2CCOCC2)c1 (centres undefined)	-0.72	-1	0.35	54	+	-3
C/C(=N\NC(=O)c1ccc2c(c1)OCO2)c1ccco1	-0.22	-1	2.6	10	i	6
O=C(Nc1cccnc1)OCc1ccccc1	.	-3	.	.	.	.
COC(=O)c1sccc1NC(=O)/C=C\c1ccc(Cl)cc1Cl	2.2	.	1.4	5	+	11
CN1CCN(c2ccccc2NC(=O)c2ccc(Br)o2)CC1	0.39	1	0.085	5	i	.
Oc1ccc(CN2CCc3ccccc3C2)c2cccnc12	-6.1	83*	-0.39	-10	i	-9
Cc1cc(C)c2nc(SC(C)C(=O)NCC(=O)Nc3ccc(F)c(F)c3F)cc(C)c2c1 (centres undefined)	0.02	16	12*	9	i	2
O=C(CCCc1nc(-c2ccccc2Cl)no1)NC1CCCCC1	-0.27	-6	-1.1	9	+	16
O=C(CSc1nnc(-c2cccnc2)n1CCc1ccccc1)N1CCCCC1	0.55	-12	.	-28	+	4
CCOc1ccc2ccccc2c1C(=O)N1CCN(c2ccccc2)CC1	-0.15	-3	.	10	+	-1
SMILES	Ins promoter up	SKKanGAS inh	Cl transport mod	WT yeast gro inh	Autophagy mod	Rad51 HR inh
O=C(Nc1ccc(S(=O)(=O)Nc2cnc3ccccc3n2)cc1)c1ccc(Cl)cc1Cl	.	15	.	.	.	.
CC(/C=N/NC(=O)c1cc(-c2ccncc2)nc2ccccc12)=C\c1ccco1	.	-4	0.58	-6	+	.
COc1ccc(C(NC(C)=O)c2nccc3cc(OC)c(OC)cc23)cc1OC (centres undefined)	.	0	.	.	.	.
Cc1sc(NC(=O)CN(C(=O)c2ccccc2F)C2CCCC2)c(C(N)=O)c1C	.	5	.	.	.	.
N#Cc1c(NC(=S)NC(=O)c2ccccc2)sc2c1CCN(CCc1ccccc1)C2	.	2	0.8	-1	+	i
Cc1nc2c3ccccc3nc(NNC(=O)CCC(=O)NCCN3CCN(c4ccccc4)CC3)n2n1	.	0	.	.	.	.
CCOC(=O)c1cnc(-n2cc(C)cn2)nc1Nc1ccccc1OCC	-0.83	90*	0.46	8	i	-3
COc1ccc(-n2c(C)cc(C(=O)CN3C(=O)c4ccccc4C3=O)c2C)cc1	-0.24	6	-0.55	-13	i	1
CC(C)c1ccc(-c2noc(C3CCCN(C(=O)c4ccc(F)cc4F)C3)n2)cc1 (centres undefined)	-1.1	-3	-0.41	72*	i	1
Cc1noc(C)c1CS(=O)(=O)c1ccc(Br)cc1	3.2*	16	-0.043	-4	i	.
Cc1ccc(NC(=O)CN(C)C(=O)COc2cccc3cccnc23)cc1	0.15	3	.	-8	i	8
Cc1cc(C)c2nc(NC(=O)CN3C(=O)NC4(CCCC4)C3=O)sc2c1	.	-9	.	.	.	.
COc1cccc(NC(=O)CSc2nc3ccccc3nc2N2CCOCC2)c1	.	0	.	.	.	.
O=C(CCl)Nc1cccc2ncccc12	4*	-2	1.3	-9	i	.
O=C(O)C1CCC(CNS(=O)(=O)c2ccccc2)CC1 (centres undefined)	.	-1	.	.	.	.
CCN(CC(=O)Nc1cc(S(=O)(=O)N2CCCCC2)ccc1Cl)Cc1ccccc1	.	13	.	.	.	.
CCN(CC)CCCC(C)Nc1c2ccc(Cl)cc2nc2ccc(OC)cc12 (centres undefined)	12*	.	i	8	.	.
COC(=O)c1cc2c(ccn2-c2ccc(F)cc2)n1Cc1ccc(OC)cc1	0.14	13	-0.011	-21	i	-3
Cc1cccc(/N=C/c2sc3ccccc3c2O)n1	0.03	18	.	.	.	-75
N#CC(C(=O)Nc1ccccc1)=C1Nc2ccccc2N1	0.57	1	.	-12	i	-2
COC(=O)c1sc(NC(=S)NC(=O)c2cccc(C)c2)nc1C	0.12	4	18*	2	i	-4
COc1cc(/C=N\NC(=O)C2COc3ccccc3O2)cc(OC)c1O (centres undefined)	-0.01	-5	0.56	.	.	7
CCOC(=O)c1ccc(NC(=O)c2nc[nH]c2C(=O)N[C@@H](Cc2ccccc2)C(=O)OC(C)(C)C)cc1	-0.65	56*	0.2	.	.	6
CSc1cccc(NC(=O)OC2CCCCCCCCCCC2)c1	0.05	66*	0.013	.	.	17
COc1ccc2[nH]c(CN3CCC(n4nccc4NC(=O)C4CC4)CC3)c(C)c2c1	.	-2	.	.	.	.
On1c(-c2ccc(Cl)cc2)nc2ccccc21	-0.07	5	1.5	79*	i	9
COC(=O)n1c(=O)oc2ccccc21	0.96	1	.	9	i	0
